Assay results: ChEMBL document CHEMBL4130621, “Structure-Activity Relationship Studies with Tetrahydroquinoline Analogs as EPAC Inhibitors” (ACS Med Chem Lett, 2017)
Active and inactive are the calls of the source. No cut-off for these calls is given here.

How the values were obtained:
[1] = target: T1, Rap guanine nucleotide exchange factor 3 (Homo sapiens) (UniProt O95398); assay: Inhibition of recombinant human GST-tagged EPAC1 (149 to 881 residues) expressed in Escherichia coli Rosetta 2(DE3) assessed as reduction in guanine nucleotide exchange activity at 10 uM using BODIPY-labeled GDP loaded Rap1A by fluorescence assay relative to control
T1 sequence (whole entry): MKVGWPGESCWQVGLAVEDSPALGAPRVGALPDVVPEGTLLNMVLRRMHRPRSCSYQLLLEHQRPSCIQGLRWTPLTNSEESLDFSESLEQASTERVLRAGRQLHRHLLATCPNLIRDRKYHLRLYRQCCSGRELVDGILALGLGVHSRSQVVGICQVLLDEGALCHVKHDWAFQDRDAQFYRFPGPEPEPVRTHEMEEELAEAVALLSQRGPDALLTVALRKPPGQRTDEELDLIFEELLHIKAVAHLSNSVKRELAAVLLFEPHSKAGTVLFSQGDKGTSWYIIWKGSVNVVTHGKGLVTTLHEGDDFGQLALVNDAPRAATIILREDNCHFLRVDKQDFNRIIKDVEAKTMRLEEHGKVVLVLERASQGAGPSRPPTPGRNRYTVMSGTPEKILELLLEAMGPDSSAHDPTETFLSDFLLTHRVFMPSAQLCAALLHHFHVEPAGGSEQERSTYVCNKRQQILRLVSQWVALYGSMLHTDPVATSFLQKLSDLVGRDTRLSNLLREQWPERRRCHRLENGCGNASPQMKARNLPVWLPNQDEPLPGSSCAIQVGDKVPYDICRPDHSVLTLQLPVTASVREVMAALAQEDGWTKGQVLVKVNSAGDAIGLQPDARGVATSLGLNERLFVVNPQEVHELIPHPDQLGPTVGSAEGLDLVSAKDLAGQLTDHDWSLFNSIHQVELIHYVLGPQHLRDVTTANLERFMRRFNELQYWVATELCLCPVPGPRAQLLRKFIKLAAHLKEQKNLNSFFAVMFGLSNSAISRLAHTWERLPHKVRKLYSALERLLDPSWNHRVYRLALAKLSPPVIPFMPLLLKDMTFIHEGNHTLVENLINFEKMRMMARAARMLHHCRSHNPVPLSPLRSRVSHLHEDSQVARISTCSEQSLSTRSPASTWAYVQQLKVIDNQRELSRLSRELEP
Procedure, shortened: (§1)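 EPAC1 was stimulated with the analog present at 10 or 50 μM. Activity was then measured as guanine nucleotide exchange factor activity toward Rap1 in a BODIPY-GDP-based assay, used as a screen.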

[2] = target: T2, Rap guanine nucleotide exchange factor 3 (Homo sapiens, UniProt O95398); assay: Inhibition of recombinant human GST-tagged EPAC1 (149 to 881 residues) expressed in Escherichia coli Rosetta 2(DE3) assessed as reduction in guanine nucleotide exchange activity using BODIPY-labeled GDP loaded Rap1A by fluorescence assay
T2 sequence (O95398 whole entry): T1 sequence (whole entry)

[3] = target: T1, Rap guanine nucleotide exchange factor 3 (Homo sapiens); assay: Inhibition of recombinant human GST-tagged EPAC1 (149 to 881 residues) expressed in Escherichia coli Rosetta 2(DE3) assessed as reduction in guanine nucleotide exchange activity at 50 uM using BODIPY-labeled GDP loaded Rap1A by fluorescence assay relative to control; procedure, shortened: as §1
[4] = target: Rap guanine nucleotide exchange factor 4 (Homo sapiens, UniProt Q8WZA2); assay: Inhibition of recombinant human GST-tagged EPAC2 expressed in Escherichia coli Rosetta 2(DE3) assessed as reduction in guanine nucleotide exchange activity using BODIPY-labeled GDP loaded Rap1A by fluorescence assay
Rap guanine nucleotide exchange factor 4, sequence (Q8WZA2 whole entry): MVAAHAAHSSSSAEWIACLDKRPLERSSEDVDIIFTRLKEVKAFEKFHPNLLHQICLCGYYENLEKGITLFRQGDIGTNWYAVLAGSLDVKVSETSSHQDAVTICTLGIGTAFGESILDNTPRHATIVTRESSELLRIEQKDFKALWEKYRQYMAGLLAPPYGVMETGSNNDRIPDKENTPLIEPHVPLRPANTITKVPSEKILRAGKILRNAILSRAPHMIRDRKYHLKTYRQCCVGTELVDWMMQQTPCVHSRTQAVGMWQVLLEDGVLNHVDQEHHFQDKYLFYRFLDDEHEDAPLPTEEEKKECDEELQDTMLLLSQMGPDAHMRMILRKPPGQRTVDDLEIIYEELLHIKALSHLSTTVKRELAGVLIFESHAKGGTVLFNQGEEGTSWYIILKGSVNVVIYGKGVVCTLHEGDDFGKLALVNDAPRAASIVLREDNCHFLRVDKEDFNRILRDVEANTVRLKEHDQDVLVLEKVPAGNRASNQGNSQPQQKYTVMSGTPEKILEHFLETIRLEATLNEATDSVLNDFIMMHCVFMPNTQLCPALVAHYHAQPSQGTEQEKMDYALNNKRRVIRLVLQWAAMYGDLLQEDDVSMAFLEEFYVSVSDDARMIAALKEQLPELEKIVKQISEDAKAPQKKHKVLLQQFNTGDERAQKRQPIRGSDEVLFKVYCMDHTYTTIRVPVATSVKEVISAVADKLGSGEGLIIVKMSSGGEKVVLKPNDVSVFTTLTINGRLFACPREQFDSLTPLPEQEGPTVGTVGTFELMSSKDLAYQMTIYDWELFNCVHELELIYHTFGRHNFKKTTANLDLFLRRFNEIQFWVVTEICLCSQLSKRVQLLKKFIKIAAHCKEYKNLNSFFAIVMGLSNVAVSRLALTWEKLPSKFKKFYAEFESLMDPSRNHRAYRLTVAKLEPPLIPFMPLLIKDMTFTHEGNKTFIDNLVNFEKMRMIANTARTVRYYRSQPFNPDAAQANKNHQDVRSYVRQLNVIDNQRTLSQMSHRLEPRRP

Compound	inhibition [1]	IC50 [2] [µM]	inhibition [3] [%]	IC50 [4] [µM]
C[C@H]1CCc2cc(F)ccc2N1C=O	Active	–	–	–
C[C@H]1CCc2c(cc(Br)c(F)c2Br)N1C=S	–	> 100	–	–
CC1CCc2c(Br)c(F)c(Br)c(Br)c2N1C=O (centres undefined)	23.6%	–	46	–
CC(=O)N1c2cc(Br)c(F)c(Br)c2CCC1C (centres undefined)	8.7%	–	26.2	–
C[C@@H]1CCc2c(cc(Br)c(F)c2Br)N1	Active	–	–	–
CC1CCc2cc(F)ccc2N1C=O (centres undefined)	5.3%	–	5	–
CC1CCc2c(ccc(F)c2Br)N1C=O (centres undefined)	15.8%	–	42	–
C[C@@H]1CCc2c(ccc(F)c2Br)N1C=O	Active	–	–	–
CC1CCc2c(cc(Br)c(F)c2Br)N1C=O (centres undefined)	58.1%	–	88.3	–
C[C@H]1CCc2c(cc(Br)c(F)c2Br)N1	Active	–	–	–
C[C@@H]1CCc2c(cc(Br)c(F)c2Br)N1C=O	–	3.3	–	22.3
C[C@H]1CCc2c(ccc(F)c2Br)N1C=O	Active	–	–	–
C[C@@H]1CCc2cc(F)ccc2N1C=O	Active	–	–	–
C[C@@H]1CCc2c(cc(Br)c(F)c2Br)N1C=S	–	17.6	–	–
C[C@H]1CCc2c(cc(Br)c(F)c2Br)N1C=O	–	31.3	–	17.1
CC1CCc2c(cc(Br)c(F)c2Br)N1 (centres undefined)	40.8%	–	74.1	–
